Measured values from different studies.
pIC50: −log10 of the molar value. In brackets after ≈: the same amount, converted by molar mass.
Organism: Nakaseomyces glabratus

| Compound | assay | test system | conditions | endpoint | value |
| --- | --- | --- | --- | --- | --- |
| CCCCOc1c(OC)cc(NC(C)CCCN)c2nc(C(C)(C)C)cc(C)c12 (stereo not drawn) | microbial growth, broth dilution | ATCC90030 | – | MIC | > 20 mg/L |
| OC(CN1CCOCC1)(Cn1cncn1)c1ccc(F)cc1F (stereo not drawn) | microbial growth, broth dilution | ATCC2001 | 48 h | MIC | 31.3 mg/L (≈ 96.5 µM) |
| CCCCCCCCOc1c(OC)cc(NC(C)CCCNC(=O)C2CCCN2)c2nc(C(C)(C)C)ccc12 (stereo not drawn) | microbial killing | ATCC90030 | – | MFC | 20 mg/L (≈ 37 µM) |
| COc1cccc(-n2cc(Cn3c(C(=O)O)nc4ccccc4c3=O)nn2)c1 | microbial growth, broth dilution | ATCC90030 | 24 h | IC50 | 453 mg/L |
| CCCCCCCCCCCN1CCN(CC(O)(Cn2cncn2)c2ccc(F)cc2F)CC1 (stereo not drawn) | microbial growth, broth dilution | ATCC2001 | 48 h | MIC | 3.9 mg/L (≈ 8.17 µM) |
| COc1ccc(-n2cc(Cn3c(C(=O)O)nc4ccccc4c3=O)nn2)cc1 | microbial growth, broth dilution | ATCC90030 | 24 h | IC50 | 718 mg/L |
| CCCCCCOc1c(OC)cc(NC(C)CCCN)c2nc(C(C)(C)C)ccc12 (stereo not drawn) | microbial growth, broth dilution | ATCC90030 | – | MIC | 20 mg/L (≈ 48.1 µM) |
| C[C@@H]1[C@H](O)[C@@H](C)/C=C/C=C/C=C/C=C/C=C/C=C/C=C/[C@H](O[C@@H]2O[C@H](C)[C@@H](O)[C@H](N)[C@@H]2O)C[C@@H]2O[C@](O)(C[C@@H](O)C[C@@H](O)[C@H](O)CC[C@@H](O)C[C@@H](O)CC(=O)O[C@H]1C)C[C@H](O)[C@H]2C(=O)O | microbial growth | ATCC90030 | – | pIC50 | 6.41 |
| CCOC(=O)c1nc2ccccc2c(=O)n1Cc1cn(-c2ccccc2Cl)nn1 | microbial growth, broth dilution | ATCC90030 | 24 h | IC50 | 183 mg/L |
